Measured values pooled from the literature.
Each line is one published result; the experiments were not run side by side.
Target: Dual specificity protein kinase CLK3 (CLK3, Homo sapiens, UniProt P49761)

Compound | assay | setting | endpoint | value
CC(C)S(=O)(=O)c1ccc2nccc(Nc3ccc4sc(C5CCCC5)nc4c3)c2c1 | enzyme activity, inhibitor | 1 µM | activity vs control | 110%
CCCCC(=O)Nc1ccc(-c2ccc3ncn(CCC)c(=O)c3c2)cn1 | binding, competition with immobilised ligand | 0.5 µM | remaining binding | 78%
C1=C/COCc2cc(ccc2OCCN2CCCC2)Nc2nccc(n2)-c2cccc(c2)COC/1 | binding | 0.1 µM | remaining binding | 100%
C=CC(=O)N1CCC[C@@H](n2nc(-c3ccc(Oc4ccccc4)cc3)c3c(N)ncnc32)C1 | enzyme activity, inhibitor | 1 µM | inhibition | 23%
C[C@H]1CC[C@H](n2c3cnccc3c3cnc(Nc4ccc5c(n4)CCN(C(=O)CO)C5)nc32)CC1 | cell-free assay | 1 µM | remaining signal | 100%
Cc1cc(O)c(-c2ccc([C@@H](C)CN(C)C)cc2)c2c1[nH]c(=O)c1sccc12 | enzyme activity, inhibitor | 0.1 µM | inhibition | -13.2%
C=CC(=O)N1CCC([C@@H]2CCNc3c(C(N)=O)c(-c4ccc(Oc5ccccc5)cc4)nn32)CC1 | enzyme activity, inhibitor | 1 µM | inhibition | 16%
CN1CCN(C(=O)c2ccc(NC(=O)Nc3ccc(N(C)c4ccnc(Nc5ccc(CS(C)(=O)=O)cc5)n4)cc3)cc2)CC1 | binding | 1 µM | remaining binding | 95%
